Source: ChEMBL document CHEMBL5150021, “Identification of 5-(Aryl/Heteroaryl)amino-4-quinolones as Potent Membrane-Disrupting Agents to Combat Antibiotic-Resistant Gram-Positive Bacteria” (J Med Chem, 2022)
In brackets after ≈: the same amount, converted by molar mass. Activity calls are given as the source filed them. No cut-off for these calls is given here.

Assays:
[1] = test system: Staphylococcus epidermidis; experiment: Antibacterial activity against Staphylococcus epidermidis NIF104008 assessed as inhibition of bacterial growth incubated for 24 hrs by CLSI based method; format: functional
In short: (§1)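 Broth microdilution per CLSI. Equal volume of twofold serial compound dilutions added. Incubated stationary at 37 °C for 24 h. MIC taken as lowest concentration giving complete inhibition of visible growth. Oxacillin control for Gram-positives, ceftriaxone for Gram-negatives.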

[2] = test system: Staphylococcus simulans; experiment: Antibacterial activity against Staphylococcus simulans assessed as inhibition of RNA synthesis at 0.5 to 5 times MIC measured upto 60 mins by [3H]-uridine incorporation based scintillation counter analysis; format: functional, organism-based; details: DDE = dose-dependent effect
In short: (§2)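 S. simulans was grown in cation-adjusted Mueller–Hinton medium at 37 °C. […] Samples were taken at 0–60 min, precipitated with ice-cold 10% TCA, filtered and counted. Inhibition at 60 min is relative to DMSO control; triplicate.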

[3] = test system: Escherichia coli; experiment: Antibacterial activity against Escherichia coli DHMC-1 assessed as inhibition of bacterial growth incubated for 24 hrs by CLSI based method; format: functional; in short: as §1
[4] = test system: Staphylococcus simulans; experiment: Antibacterial activity against Staphylococcus simulans assessed as inhibition of RNA synthesis at 5 times MIC measured upto 60 mins by [3H]-uridine incorporation based scintillation counter analysis; format: functional; details: 1 h
In short: (§3)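 Aliquots taken 0–60 min, precipitated with ice-cold 10% TCA, filtered, washed, scintillation counted. Percent inhibition is relative to DMSO control at 60 min; triplicate.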

[5] = test system: Staphylococcus simulans; experiment: Antibacterial activity against Staphylococcus simulans assessed as inhibition of protein synthesis at 5 times MIC measured upto 60 mins by [3H]-L-isoleucine incorporation based scintillation counter analysis; format: functional; details: 1 h; in short: as §3
[6] = test system: Staphylococcus aureus; experiment: Antibacterial activity against methicillin-resistant Staphylococcus aureus NRS71 assessed as inhibition of bacterial growth incubated for 24 hrs by CLSI based method; format: functional; in short: as §1
[7] = test system: Enterococcus faecalis; experiment: Antibacterial activity against Enterococcus faecalis DHMC #1 assessed as inhibition of bacterial growth incubated for 24 hrs by CLSI based method; format: functional; in short: as §1
[8] = test system: Staphylococcus aureus; experiment: Antibacterial activity against methicillin-resistant Staphylococcus aureus N315 assessed as inhibition of bacterial growth incubated for 24 hrs by CLSI based method; format: functional; in short: as §1
[9] = test system: Staphylococcus simulans; experiment: Antibacterial activity against Staphylococcus simulans assessed as inhibition of DNA synthesis at 0.5 to 5 times MIC measured upto 60 mins by [3H]-thymidine incorporation based scintillation counter analysis; format: functional, organism-based; details: DDE = dose-dependent effect; in short: as §2
[10] = test system: Enterobacter cloacae; experiment: Antibacterial activity against Enterobacter cloacae ND-21 assessed as inhibition of bacterial growth incubated for 24 hrs by CLSI based method; format: functional; in short: as §1
[11] = test system: Staphylococcus aureus; experiment: Antibacterial activity against methicillin-resistant Staphylococcus aureus MW2 assessed as inhibition of bacterial growth incubated for 24 hrs by CLSI based method; format: functional; in short: as §1
[12] = test system: Staphylococcus aureus; experiment: microbe, parasite or virus in culture; details: USA300 FPR3757, 24 h
[13] = test system: Staphylococcus simulans; experiment: Antibacterial activity against Staphylococcus simulans assessed as inhibition of protein synthesis at 0.5 to 5 times MIC measured upto 60 mins by [3H]-L-isoleucine incorporation based scintillation counter analysis; format: functional, organism-based; details: DDE = dose-dependent effect; in short: as §2
[14] = test system: Staphylococcus simulans; experiment: Antibacterial activity against Staphylococcus simulans assessed as inhibition of DNA synthesis at 5 times MIC measured upto 60 mins by [3H]-thymidine incorporation based scintillation counter analysis; format: functional; details: 1 h; in short: as §3
[15] = test system: Staphylococcus aureus; experiment: Antibacterial activity against community-associated methicillin-resistant Staphylococcus aureus USA300 FPR3757 assessed as inhibition of bacterial growth incubated for 24 hrs by CLSI based method; format: functional
In short: (§4)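 It was mixed 1:1 with twofold serial compound dilutions and incubated stationary at 37 °C for 24 h. MIC was the lowest concentration giving complete inhibition of observable growth, with an oxacillin control.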

[16] = test system: Staphylococcus epidermidis; experiment: Antibacterial activity against Staphylococcus epidermidis NIF104003 assessed as inhibition of bacterial growth incubated for 24 hrs by CLSI based method; format: functional; in short: as §1
[17] = test system: Staphylococcus simulans; experiment: Antibacterial activity against Staphylococcus simulans assessed as inhibition of cell wall synthesis at 5 times MIC measured upto 60 mins by [3H]-glucosamine incorporation based scintillation counter analysis; format: functional; details: 1 h; in short: as §3
[18] = test system: Enterococcus faecium; experiment: Antibacterial activity against Enterococcus faecium DHMC #1 assessed as inhibition of bacterial growth incubated for 24 hrs by CLSI based method; format: functional; in short: as §1
[19] = test system: Staphylococcus aureus; experiment: Antibacterial activity against methicillin-resistant Staphylococcus aureus COL assessed as inhibition of bacterial growth incubated for 24 hrs by CLSI based method; format: functional; in short: as §1
[20] = test system: Klebsiella pneumoniae; experiment: Antibacterial activity against Klebsiella pneumoniae 7117 assessed as inhibition of bacterial growth incubated for 24 hrs by CLSI based method; format: functional; in short: as §1
[21] = test system: Staphylococcus aureus; experiment: Antibacterial activity against methicillin resistant Staphylococcus aureus FPR3757 assessed as inhibition of bacterial growth incubated for 24 hrs in presence of 10% FBS by CLSI based method; format: functional
In short: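 CLSI broth microdilution against MRSA FPR3757 (USA300) in Mueller–Hinton broth supplemented with 10% serum (fetal bovine or mouse). Inoculum 10⁶ CFU/mL with twofold serial compound dilutions, stationary incubation at 37 °C for 24 h. MIC read as lowest concentration with complete inhibition of visible growth.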

[22] = test system: Enterococcus faecium; experiment: Antibacterial activity against Enterococcus faecium ATCC19579 assessed as inhibition of bacterial growth incubated for 24 hrs by CLSI based method; format: functional; in short: as §1
[23] = test system: Enterococcus faecalis; experiment: Antibacterial activity against Enterococcus faecalis ATCC700802 assessed as inhibition of bacterial growth incubated for 24 hrs by CLSI based method; format: functional; in short: as §1
[24] = test system: Staphylococcus aureus; experiment: Antibacterial activity against methicillin resistant Staphylococcus aureus FPR3757 assessed as inhibition of bacterial growth incubated for 24 hrs by CLSI based method; format: functional; details: read-out: MIC100; in short: as §4
[25] = test system: Candida albicans; experiment: Antifungal activity against Candida albicans SC5314 assessed as inhibition of bacterial growth incubated for 24 hrs by CLSI based method; format: functional
In short: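 Broth microdilution per CLSI. It is mixed 1:1 with twofold serial compound dilutions and incubated stationary at 35 °C for 24 h. MIC is read as the lowest concentration with no observable growth.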

[26] = Induction of drug resistance in Staphylococcus aureus FPR3757 assessed as increase in MIC incubated for 65 days (reference value: 0.25 ug/ml); format: functional; details: FPR3757, 1560 h, time 65 day
[27] = test system: Cell membrane; experiment: Induction of cell membrane damage in Staphylococcus aureus USA300 assessed as cross-wall-septum formation with reduced splitting at 1 times MIC measured after 10 mins by TEM analysis; format: subcellular
[28] = test system: Cell membrane; experiment: Induction of cell membrane damage in Staphylococcus aureus USA300 assessed as mesosome-like membrane inclusions at 1 times MIC measured after 1 hrs by TEM analysis
In short: (§5)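 Fixed in glutaraldehyde/paraformaldehyde in cacodylate pH 7.4, post-fixed with osmium tetroxide, stained with uranyl acetate, resin-embedded, thin-sectioned and imaged by TEM.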

[29] = test system: Cell membrane; experiment: Induction of cell membrane damage in Staphylococcus aureus USA300 assessed as membrane wrinkling at 1 times MIC measured after 1 hrs by TEM analysis; in short: as §5
[30] = test system: Cell membrane; experiment: Induction of cell membrane damage in Staphylococcus aureus USA300 assessed as bulging of the septum at 1 times MIC measured after 1 hrs by TEM analysis; in short: as §5
[31] = Cytotoxicity against sheep erythrocytes assessed as reduction in cell viability; format: toxicity, cell-based, Ovis aries, Erythrocyte
In short: (§6)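 4% sheep erythrocytes mixed 1:1 with twofold serial compound dilutions in PBS, incubated stationary 1 h at 37 °C, then centrifuged at 500g for 5 min. Supernatant A540 is measured and percent hemolysis is calculated relative to DMSO vehicle (0%) and Triton X-100 (100%). Triplicate, mean ± SD.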

[32] = Therapeutic index, ratio of CC50 for Cytotoxicity against sheep erythrocytes to MIC for antibacterial activity against methicillin resistant Staphylococcus aureus FPR3757; format: toxicity
In short: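 Ratio of erythrocyte CC50 to MRSA FPR3757 MIC. For hemolysis, 4% washed sheep erythrocytes were mixed 1:1 with twofold compound dilutions in PBS and incubated 1 h at 37 °C. Supernatant A540 was read after centrifugation and normalized between DMSO and Triton X-100 (100% lysis). Triplicates. Highest concentration tested: 32 μg/mL.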

[33] = test system: Erythrocyte; experiment: Hemolytic activity in sheep erythrocytes at 32 ug/ml incubated for 1 hr; format: toxicity, cell-based, Ovis aries; details: dose 32 µg/ml; in short: as §6

SMILES	MIC [1] [µg/mL]	inhibition [2]	MIC [3] [µg/mL]	inhibition (INH) [4] [%]	inhibition (INH) [5] [%]	MIC [6] [µg/mL]	MIC [7] [µg/mL]	MIC [8] [µg/mL]	inhibition [9]	MIC [10] [µg/mL]	MIC [11] [µg/mL]	MBC [12] [µg/mL]	inhibition [13]	inhibition (INH) [14] [%]	MIC [15] [µg/mL]	inhibition (INH) [17] [%]	MIC [19] [µg/mL]	MIC [20] [µg/mL]	MIC [21] [µg/mL]	MIC [24] [µg/mL]	also measured
FC(F)(F)c1ccc2c(Nc3ccc(Cl)c(Cl)c3)cc(C(F)(F)F)nc2c1	0.125 (≈ 0.294 µM)	Dde	> 128	100	100	0.25 (≈ 0.588 µM)	0.25 (≈ 0.588 µM)	0.25 (≈ 0.588 µM)	Dde	> 128	0.125 (≈ 0.294 µM)	2 (≈ 4.7 µM)	Dde	100	0.0625 (≈ 0.147 µM)	100	0.25 (≈ 0.588 µM)	> 128	8	0.0625 (≈ 0.147 µM)	MIC [16]: 0.25 µg/mL (≈ 0.588 µM); MIC [18]: 0.25 µg/mL (≈ 0.588 µM); MIC [22]: 0.125 µg/mL (≈ 0.294 µM); MIC [23]: 0.5 µg/mL (≈ 1.18 µM); MIC [25]: > 256 µg/mL
FC(F)(F)c1ccc(Nc2cc(C(F)(F)F)nc3cc(C(F)(F)F)ccc23)nc1	0.125 (≈ 0.294 µM)	Dde	> 128	100	100	0.25 (≈ 0.588 µM)	1 (≈ 2.35 µM)	0.25 (≈ 0.588 µM)	Dde	> 128	0.125 (≈ 0.294 µM)	8 (≈ 18.8 µM)	Dde	100	0.25 (≈ 0.588 µM)	100	0.25 (≈ 0.588 µM)	> 128	4	0.25 (≈ 0.588 µM)	MIC [26]: 0.5 µg/mL; Activity [27]: Active; Activity [28]: Active; Activity [29]: Active; Activity [30]: Active; MIC [22]: 1 µg/mL (≈ 2.35 µM); MIC [23]: 16 µg/mL (≈ 37.6 µM); MIC [25]: > 256 µg/mL
O=c1cc(C(F)(F)F)[nH]c2cc(C(F)(F)F)cc(Nc3ccc(F)c(F)c3)c12																				< 0.0625	CC50 [31]: > 32 µg/mL; selectivity ratio [32]: > 500; Activity [33]: Non-Toxic
